# Measured values taken from ChEMBL document CHEMBL4400562, “Plumbagin Increases Paclitaxel-Induced Cell Death and Overcomes Paclitaxel Resistance in Breast Cancer Cells through ERK-Mediated Apoptosis Induction” (J Nat Prod, 2019).
# Activity calls are given as the source filed them. No cut-off for these calls is given here.
# Tests used:
# MDA-MB-468 [1] = test: Synergistic cytotoxicity against human MDA-MB-468 cells assessed as combination index at 0.5 to 2 uM after 24 hrs in presence of 5 to 20 nM of paclitaxel by MTT assay; type: functional
# Method in brief: (§1)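 The Chou–Talalay median-effect method was applied to 24 h MTT viability data. Five fixed-ratio plumbagin (μM)/paclitaxel (nM) combinations were used: for MCF-7 1/0.5, 2/1, 3/3, 4/5, 5/10. Cell-line-specific series were used for BT474 and MDA-MB-468. Single agents were run in parallel. CI was computed at several effect levels.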
# BT-474 [2] = test: Synergistic cytotoxicity against human BT474 cells assessed as combination index at 1 to 5 uM after 24 hrs in presence of 0.1 to 20 nM of paclitaxel by MTT assay; type: functional; method in brief: as §1
# MCF7 [3] = test: Synergistic cytotoxicity against human MCF7 cells assessed as combination index at 1 to 5 uM after 24 hrs in presence of 0.5 to 10 nM of paclitaxel by MTT assay; type: functional; method in brief: as §1
# MCF7 [4] = test: Induction of apoptosis in human MCF7 cells up to 3 uM after 24 hrs in presence of 1 nM of paclitaxel by Annexin V-phycoerythrin/7-AAD staining based flow cytometric analysis relative to control; type: functional
# Method in brief: (§2)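 Cells were treated for 24 h with single agents or combinations, then washed in annexin-binding buffer and stained with annexin V-PE and 7-AAD for 30 min at 15 °C in the dark. Apoptotic fraction was read by flow cytometry. DMSO was 0.5% final. Data from at least three independent experiments, one-way ANOVA with Tukey's test.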
# BT-474 [5] = test: Induction of apoptosis in human BT474 cells up to 2.5 uM after 24 hrs in presence of 2 nM of paclitaxel by Annexin V-phycoerythrin/7-AAD staining based flow cytometric analysis relative to control; type: functional; method in brief: as §2
# MCF7 [6] = test: Induction of apoptosis in human MCF7 cells pre-treated with ERK1/2 siRNA at 2 uM in presence of 1 nM paclitaxel by Annexin V-phycoerythrin/7-AAD staining based flow cytometric analysis relative to control; type: functional, cell-based
# Method in brief: (§3)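 Cells were transiently transfected for 24 h with ERK1 and ERK2 siRNA (0.5 μg) or scrambled control siRNA, with knockdown checked by Western blot. Cells were then treated for 24 h with the combination, stained with annexin V-PE and 7-AAD, and analysed by flow cytometry. Apoptosis was compared against control-siRNA cells.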
# MDA-MB-468 [7] = test: Induction of apoptosis in human MDA-MB-468 cells at 0.2 uM after 24 hrs in presence of 1 nM of paclitaxel by Annexin V-phycoerythrin/7-AAD staining based flow cytometric analysis relative to control; type: functional; method in brief: as §2
# MDA-MB-468 [8] = test: Induction of apoptosis in human MDA-MB-468 cells at 0.5 uM after 24 hrs in presence of 1 nM of paclitaxel by Annexin V-phycoerythrin/7-AAD staining based flow cytometric analysis relative to control; type: functional; method in brief: as §2
# [9] = target: T1, Mitogen-activated protein kinase; ERK1/ERK2 (Homo sapiens) (UniProt P27361+P28482); test: Inhibition of ERK1/2 in human MCF7 cells assessed as reduction in EGF-induced phosphorylation of ERK1/2 level up to 1 uM preincubated for 24 hrs followed by EGF addition and measured after 30 mins by Western blot analysis; type: cell-based
# T1 sequence (P27361 whole entry, looked up): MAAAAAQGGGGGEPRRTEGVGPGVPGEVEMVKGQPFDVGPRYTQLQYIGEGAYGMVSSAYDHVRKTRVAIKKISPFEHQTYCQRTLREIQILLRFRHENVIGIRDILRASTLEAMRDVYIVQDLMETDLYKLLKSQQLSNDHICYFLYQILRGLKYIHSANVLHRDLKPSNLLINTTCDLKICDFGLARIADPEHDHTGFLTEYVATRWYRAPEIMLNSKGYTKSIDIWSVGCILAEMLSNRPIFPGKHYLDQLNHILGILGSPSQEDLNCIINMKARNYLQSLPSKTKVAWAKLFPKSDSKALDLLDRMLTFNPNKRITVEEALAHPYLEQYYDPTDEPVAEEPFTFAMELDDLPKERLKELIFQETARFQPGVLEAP
# T1 sequence (P28482 whole entry, looked up): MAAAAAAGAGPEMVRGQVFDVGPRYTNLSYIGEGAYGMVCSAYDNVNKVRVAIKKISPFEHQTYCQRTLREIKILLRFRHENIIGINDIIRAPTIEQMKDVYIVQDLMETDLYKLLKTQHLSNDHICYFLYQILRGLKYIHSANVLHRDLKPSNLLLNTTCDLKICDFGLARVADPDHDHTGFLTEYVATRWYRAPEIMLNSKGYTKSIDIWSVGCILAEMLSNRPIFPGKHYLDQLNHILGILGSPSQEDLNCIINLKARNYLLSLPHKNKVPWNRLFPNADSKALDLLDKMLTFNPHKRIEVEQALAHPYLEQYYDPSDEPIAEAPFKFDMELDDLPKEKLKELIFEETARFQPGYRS
# [10] = target: T1, Mitogen-activated protein kinase; ERK1/ERK2 (Homo sapiens); test: Inhibition of ERK1/2 in human BT474 cells assessed as reduction in EGF-induced phosphorylation of ERK1/2 level up to 1 uM preincubated for 24 hrs followed by EGF addition and measured after 30 mins by Western blot analysis; type: cell-based
# [11] = target: T1, Mitogen-activated protein kinase; ERK1/ERK2 (Homo sapiens); test: Inhibition of ERK1/2 in human MDA-MB-468 cells assessed as reduction in EGF-induced phosphorylation of ERK1/2 level up to 0.5 uM preincubated for 24 hrs followed by EGF addition and measured after 30 mins by Western blot analysis; type: cell-based
# [12] = target: T1, Mitogen-activated protein kinase; ERK1/ERK2 (Homo sapiens); test: Inhibition of ERK1/2 in human MCF7 cells assessed as reduction in EGF-induced phosphorylation of ERK1/2 at Thr202/Tyr204 residues up to 3 uM preincubated for 1 hrs followed by EGF addition and measured after 30 mins by AlphaScreen analysis relative to control; type: cell-based
# [13] = target: T1, Mitogen-activated protein kinase; ERK1/ERK2 (Homo sapiens); test: Inhibition of ERK1/2 in human BT474 cells assessed as reduction in EGF-induced phosphorylation of ERK1/2 at Thr202/Tyr204 residues up to 2 uM preincubated for 1 hrs followed by EGF addition and measured after 30 mins by AlphaScreen analysis relative to control; type: cell-based
# [14] = target: T1, Mitogen-activated protein kinase; ERK1/ERK2 (Homo sapiens); test: Inhibition of ERK1/2 in human MDA-MB-468 cells assessed as reduction in EGF-induced phosphorylation of ERK1/2 at Thr202/Tyr204 residues up to 1 uM preincubated for 1 hrs followed by EGF addition and measured after 30 mins by AlphaScreen analysis relative to control; type: cell-based
# [15] = target: T1, Mitogen-activated protein kinase; ERK1/ERK2 (Homo sapiens); test: Inhibition of ERK1/2 in human MCF7 cells assessed as reduction in paclitaxel-induced phosphorylation of ERK1/2 at Thr202/Tyr204 residues up to 3 uM preincubated for 1 hrs followed by 1 nM paclitaxel addition and measured after 30 mins by AlphaScreen analysis relative to control; type: cell-based
# [16] = target: T1, Mitogen-activated protein kinase; ERK1/ERK2 (Homo sapiens); test: Inhibition of ERK1/2 in human BT474 cells assessed as reduction in paclitaxel-induced phosphorylation of ERK1/2 at Thr202/Tyr204 residues up to 2 uM preincubated for 1 hrs followed by 1 nM paclitaxel addition and measured after 30 mins by AlphaScreen analysis relative to control; type: cell-based
# [17] = target: T1, Mitogen-activated protein kinase; ERK1/ERK2 (Homo sapiens); test: Inhibition of ERK1/2 in human MDA-MB-468 cells assessed as reduction in paclitaxel-induced phosphorylation of ERK1/2 at Thr202/Tyr204 residues up to 1 uM preincubated for 1 hrs followed by 1 nM paclitaxel addition and measured after 30 mins by AlphaScreen analysis relative to control; type: cell-based
# MDA-MB-468 [18] = test: Induction of apoptosis in human MDA-MB-468 cells pre-treated with ERK1/2 siRNA at 0.2 uM in presence of 1 nM paclitaxel by Annexin V-phycoerythrin/7-AAD staining based flow cytometric analysis relative to control; type: functional; method in brief: as §3
# BT-474 [19] = test: Induction of apoptosis in human BT474 cells pre-treated with ERK1/2 siRNA at 1.5 uM in presence of 2 nM paclitaxel by Annexin V-phycoerythrin/7-AAD staining based flow cytometric analysis relative to control; type: functional, cell-based; method in brief: as §3
# MCF7 [20] = test: Cytotoxicity against human MCF7 cells assessed as reduction in cell viability after 24 hrs by MTT assay; settings: MCF7, 24 h
# MCF7/PTX [21] = test: Cytotoxicity against paclitaxel-resistant human MCF7/PTX cells assessed as reduction in cell viability after 24 hrs by MTT assay; type: functional, cell-based
# Method in brief: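 MTT viability after 24 h exposure. MCF-7/PTX cells were derived from MCF-7 by three months of culture in rising paclitaxel (0.4 to 6.0 nM). Cells grew in RPMI with 10% FBS at 37 °C, 5% CO2. Compounds were dissolved in DMSO, 0.5% final. At least three independent experiments.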
# MCF7/PTX [22] = test: Induction of apoptosis in paclitaxel-resistant human MCF7/PTX cells at 3 uM after 24 hrs by Annexin V-phycoerythrin/7-AAD staining based flow cytometric analysis relative to control; type: functional; method in brief: as §2
# MCF7 [23] = test: Induction of apoptosis in human MCF7 cells at 3 uM after 24 hrs by Annexin V-phycoerythrin/7-AAD staining based flow cytometric analysis relative to control; type: functional; method in brief: as §2
# [24] = target: T1, Mitogen-activated protein kinase; ERK1/ERK2 (Homo sapiens); test: Inhibition of ERK1/2 in paclitaxel-resistant human MCF7/PTX cells assessed as reduction in paclitaxel-induced phosphorylation of ERK1/2 at Thr202/Tyr204 residues up to 3 uM preincubated for 1 hrs followed by 1 nM paclitaxel addition and measured after 30 mins by AlphaScreen analysis; type: cell-based
# MCF7/PTX [25] = test: Potentiation of paclitaxel-induced apoptosis in paclitaxel-resistant human MCF7/PTX cells at 2 uM after 24 hrs by Annexin V-phycoerythrin/7-AAD staining based flow cytometric analysis; type: functional, cell-based; method in brief: as §2
# MCF7 [26] = test: Induction of apoptosis in human MCF7 cells at 1 nM after 24 hrs by Annexin V-phycoerythrin/7-AAD staining based flow cytometric analysis relative to control; type: functional
# BT-474 [27] = test: Induction of apoptosis in human BT474 cells at 2 nM after 24 hrs by Annexin V-phycoerythrin/7-AAD staining based flow cytometric analysis relative to control; type: functional
# MDA-MB-468 [28] = test: Induction of apoptosis in human MDA-MB-468 cells at 1 nM after 24 hrs by Annexin V-phycoerythrin/7-AAD staining based flow cytometric analysis relative to control; type: functional
structure (smiles),measurement,setting,value
CC1=CC(=O)c2c(O)cccc2C1=O [PLUMBAGIN],CI,MDA-MB-468 [1],0.5 - 1
same,CI,BT-474 [2],0.6
same,CI,MCF7 [3],0.9
same,Activity,MCF7 [4],10%
same,Activity,BT-474 [5],15%
same,Activity,MCF7 [6],Active
same,Activity,MDA-MB-468 [7],20%
same,Activity,MDA-MB-468 [8],35%
same,inhibition,[9],Active
same,inhibition,[10],Active
same,inhibition,[11],Active
same,inhibition,[12],Active
same,inhibition,[13],Active
same,inhibition,[14],Active
same,inhibition,[15],Active
same,inhibition,[16],Active
same,inhibition,[17],Active
same,Activity,MDA-MB-468 [18],25%
same,Activity,BT-474 [19],Active
same,IC50,MCF7 [20],3.5 µM
same,IC50,MCF7/PTX [21],3.5 µM
same,Activity,MCF7/PTX [22],20%
same,Activity,MCF7 [23],20%
same,inhibition,[24],Active
same,Activity,MCF7/PTX [25],Active
CC(=O)O[C@H]1C(=O)[C@@]2(C)[C@H]([C@H](OC(=O)c3ccccc3)[C@]3(O)C[C@H](OC(=O)[C@H](O)[C@@H](NC(=O)c4ccccc4)c4ccccc4)C(C)=C1C3(C)C)[C@]1(OC(C)=O)CO[C@@H]1C[C@@H]2O [PACLITAXEL],Activity,MCF7 [26],10 - 15%
same,Activity,BT-474 [27],10 - 15%
same,Activity,MDA-MB-468 [28],10 - 15%
